These results are taken from ChEMBL document CHEMBL4680104, “Structure-Based Optimization of Small-Molecule Inhibitors for the β-Catenin/B-Cell Lymphoma 9 Protein-Protein Interaction” (J Med Chem, 2018).

Activity calls are given as the source filed them. The calls are words filed in the database; no cut-off is given here.

One experiment concerns SW480. The experiment can be described thus: Effect on E-cadherin-bound beta-catenin levels in human SW480 cells at 2 to 8 uM incubated for 24 hrs by Western blot analysis. Format: functional, cell-based. The settings on record: dose 2-8 µM. Put shortly:
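SW480 cells at 1 × 10^6 cells/mL were treated with a range of inhibitor concentrations for 24 h. Cells were lysed in Tris/NaCl/NP-40/deoxycholate/SDS buffer with protease inhibitors. Lysates were run on 8% SDS-PAGE and blotted to nitrocellulose. Blots were probed overnight at 4 °C for total β-catenin (mostly the E-cadherin-bound pool), active β-catenin (dephosphorylated S37/T41), cyclin D1, c-myc and β-tubulin. Detection used infrared secondary antibodies. Duplicate.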

In experiment [1] the target is T1, beta-catenin-B-cell lymphoma 9 protein complex (Homo sapiens, UniProt P35222).
T1 sequence (P35222 whole entry): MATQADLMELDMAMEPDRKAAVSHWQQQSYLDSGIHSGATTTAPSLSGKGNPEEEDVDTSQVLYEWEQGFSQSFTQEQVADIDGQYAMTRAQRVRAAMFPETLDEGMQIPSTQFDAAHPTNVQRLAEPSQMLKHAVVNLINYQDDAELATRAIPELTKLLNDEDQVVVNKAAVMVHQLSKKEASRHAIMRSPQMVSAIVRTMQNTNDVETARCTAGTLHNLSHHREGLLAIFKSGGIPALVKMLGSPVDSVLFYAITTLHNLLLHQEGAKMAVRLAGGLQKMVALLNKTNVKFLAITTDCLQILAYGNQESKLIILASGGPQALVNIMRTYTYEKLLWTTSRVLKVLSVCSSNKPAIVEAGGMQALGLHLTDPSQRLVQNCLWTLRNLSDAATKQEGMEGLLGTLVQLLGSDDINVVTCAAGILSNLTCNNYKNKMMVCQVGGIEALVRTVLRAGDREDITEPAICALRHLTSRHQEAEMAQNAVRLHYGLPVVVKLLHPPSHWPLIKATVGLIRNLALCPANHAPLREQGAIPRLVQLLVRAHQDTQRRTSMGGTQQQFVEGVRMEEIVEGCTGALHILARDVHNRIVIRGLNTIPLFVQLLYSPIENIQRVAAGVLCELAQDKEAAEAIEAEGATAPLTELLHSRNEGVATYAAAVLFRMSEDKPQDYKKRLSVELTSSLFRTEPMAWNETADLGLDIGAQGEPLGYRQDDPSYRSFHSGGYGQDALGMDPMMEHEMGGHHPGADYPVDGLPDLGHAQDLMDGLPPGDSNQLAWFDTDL
T1 sequence (O00512 whole entry): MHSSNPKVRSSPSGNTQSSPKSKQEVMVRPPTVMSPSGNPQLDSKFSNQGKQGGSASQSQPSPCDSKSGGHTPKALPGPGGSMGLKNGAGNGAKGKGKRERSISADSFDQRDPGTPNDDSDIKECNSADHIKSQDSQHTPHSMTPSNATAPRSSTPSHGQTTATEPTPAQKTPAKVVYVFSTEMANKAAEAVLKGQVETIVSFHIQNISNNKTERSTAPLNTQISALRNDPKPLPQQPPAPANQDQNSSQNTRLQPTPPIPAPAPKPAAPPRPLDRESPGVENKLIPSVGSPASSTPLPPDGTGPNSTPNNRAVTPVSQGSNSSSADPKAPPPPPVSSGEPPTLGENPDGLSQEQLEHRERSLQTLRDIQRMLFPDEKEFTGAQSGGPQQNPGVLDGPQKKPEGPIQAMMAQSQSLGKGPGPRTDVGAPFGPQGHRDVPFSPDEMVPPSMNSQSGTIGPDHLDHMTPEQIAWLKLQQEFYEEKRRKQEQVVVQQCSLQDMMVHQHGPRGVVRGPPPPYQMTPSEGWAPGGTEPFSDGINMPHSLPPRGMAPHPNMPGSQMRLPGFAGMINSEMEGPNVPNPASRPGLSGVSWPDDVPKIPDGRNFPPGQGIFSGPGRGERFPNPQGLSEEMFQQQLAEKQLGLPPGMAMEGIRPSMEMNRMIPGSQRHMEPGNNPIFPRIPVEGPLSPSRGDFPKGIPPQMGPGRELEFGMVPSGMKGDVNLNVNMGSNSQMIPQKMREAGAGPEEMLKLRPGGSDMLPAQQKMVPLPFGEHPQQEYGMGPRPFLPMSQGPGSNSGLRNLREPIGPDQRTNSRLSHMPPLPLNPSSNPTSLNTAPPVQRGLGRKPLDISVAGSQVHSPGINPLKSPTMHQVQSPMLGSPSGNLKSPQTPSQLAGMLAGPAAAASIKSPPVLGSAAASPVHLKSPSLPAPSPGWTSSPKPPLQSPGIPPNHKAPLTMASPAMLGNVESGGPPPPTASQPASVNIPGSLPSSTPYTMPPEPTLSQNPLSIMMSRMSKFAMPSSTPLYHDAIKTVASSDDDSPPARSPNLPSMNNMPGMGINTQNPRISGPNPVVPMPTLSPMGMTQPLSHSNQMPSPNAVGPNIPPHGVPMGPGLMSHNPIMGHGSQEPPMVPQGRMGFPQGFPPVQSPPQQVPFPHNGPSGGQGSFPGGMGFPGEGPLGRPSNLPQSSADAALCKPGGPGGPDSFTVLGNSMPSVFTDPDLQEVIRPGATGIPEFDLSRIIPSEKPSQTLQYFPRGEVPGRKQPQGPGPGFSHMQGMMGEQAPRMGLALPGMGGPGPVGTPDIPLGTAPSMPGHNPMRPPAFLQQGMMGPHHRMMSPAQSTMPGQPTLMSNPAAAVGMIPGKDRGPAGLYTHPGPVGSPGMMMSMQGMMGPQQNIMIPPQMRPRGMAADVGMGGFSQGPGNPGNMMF
The experiment can be described thus: Inhibition of protein interaction between beta-catenin (unknown origin)/BCL9 (unknown origin) by Alpha-screen competitive inhibition assay. It counts as protein-complex assay. A digest of the protocol: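 Purified His6-tagged full-length β-catenin (40 nM) preincubated with biotinylated BCL9 (5 nM) for 30 min at 4 °C. Inhibitor dilutions then added, 1 h at 4 °C, followed by donor and acceptor beads (10 μg/mL final) for 1 h at 4 °C. IC50 obtained by nonlinear least-squares fit and converted to Ki by the Nikolovska-Coleska method. Triplicate, mean ± SD.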

Experiment [2] is described as follows: Effect on HPRT mRNA expression in human SW480 cells at 100 uM incubated for 24 hrs by qPCR analysis relative to control. It counts as ADME, cell-based. The settings on record: read-out: FC. A digest of the protocol: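 SW480 cells at 1 × 10^6/mL were treated with inhibitor for 24 h. Total RNA was extracted with TRIzol and cDNA made by first-strand synthesis. SYBR green qPCR used human HPRT primers, with CT values normalised to GAPDH as internal reference. Performed in triplicate.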

The nature of experiment [3]: Inhibition of protein interaction between C-terminal 6x-histidine tagged full-length beta-catenin (1 to 781 residues) (unknown origin)/N-terminal biotinylated human E-cadherin (824 to 877 residues) incubated for 1 hr by Alpha-screen competitive inhibition assay. A digest of the protocol:
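Full-length β-catenin (residues 1–781) with a C-terminal His6 tag was expressed in E. coli BL21(DE3) after IPTG induction at 20 °C. It was purified by Ni-NTA, anion-exchange and size-exclusion chromatography. For the assay, 40 nM β-catenin was preincubated for 30 min at 4 °C with 5 nM biotinylated BCL9 or 10 nM biotinylated E-cadherin. Inhibitor was then added for 1 h at 4 °C, followed by 10 μg/mL donor and acceptor beads for 1 h at 4 °C. IC50 was obtained by nonlinear fit and converted to Ki by the Nikolovska-Coleska method. Triplicate, mean ± SD.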

As to `Cl.Cl.O=C(Nc1ccc(O[C@H]2CCNC2)c(-c2ccc(F)cc2)c1)c1ccc(O[C@H]2CCNC2)c(-c2ccc3ccsc3c2)c1`, the outcome with SW480 was inactive.

With `Cl.Cl.O=C(Nc1ccc(O[C@H]2CCNC2)c(-c2ccc(F)cc2)c1)c1ccc(O[C@H]2CCNC2)c(-c2ccc(F)c(F)c2)c1`, the inhibition constant Ki in experiment [1] is 2100 nM.

Turning to `Cl.Cl.O=C(Nc1ccc(O[C@@H]2CCNC2)c(-c2cccc(-c3nn[nH]n3)c2)c1)c1ccc(O[C@H]2CCNC2)c(-c2ccc(F)c(F)c2)c1`, in experiment [2], the fold induction at 100 µM amounted to 0.969. In experiment [3], this compound came in with an inhibitory constant (Ki) greater than 915000 nM.
